Measurements from different studies.
Each line is one published result; the experiments were not run side by side.
Organism: Staphylococcus aureus
Read-out: microbial growth

SMILES | method | strain | time | notes | MIC
c1ccc(NCc2ccc(Oc3ccccn3)cc2)cc1 |  |  |  |  | 1.8 µg/mL
CSc1nc(C)c(Cl)c(O)n1 |  |  |  |  | > 128 µg/mL
C/C(=C\c1ccc(C#N)cc1)C(=O)Nc1ccc(C(=O)N[C@@H](CC(N)=O)C(=O)Nc2ccc(C(=O)Nc3ccc(C(=O)Nc4ccc(C(=O)O)cc4)c(O)c3OC(C)C)cc2)cc1 |  | ATCC29213 |  |  | 0.06 µg/mL
Cc1cc(/C=C2\Sc3ccccc3N2CCCN2CCCCC2)c2ccccc2[n+]1C.[I-] | broth dilution | ATCCBAA44 |  |  | 8 µg/mL
C/C=C(\C)c1cc(OC(=O)c2c(C)c(Cl)c(O)c(Cl)c2O)c(C)c(O)c1C(=O)O | broth dilution | 745524 |  |  | 64 µg/mL
CC(C)COc1c(NC(=O)c2ccc(NC(=O)[C@H](CC(N)=O)NC(=O)c3ccc(NC(=O)c4ccc(C#N)cc4)cc3)cc2)ccc(C(=O)Nc2ccc(C(=O)O)cc2)c1O |  | ATCC29213 |  |  | 0.25 µg/mL
COc1cc2c(Nc3ccc(NC(=O)c4ccccc4)cc3)ncnc2cc1OCCCN1CCOCC1 |  | NCTC8325 |  |  | > 30 µM
O=C(O)c1cn(C2CC2)c2cc(N3CCNCC3)c(F)cc2c1=O | broth dilution | ATCC11632 | 18 h |  | < 5 µg/mL
N=C(N)NN=Cc1ccc(OC/C=C\COc2ccc(C=NNC(=N)N)cc2)cc1 |  | USA300 | 16 h |  | ≤ 3 µg/mL
CC1=NN(CNc2c(O)c(S(=O)(=O)O)cc3ccccc23)C(=O)C1=NNn1c(-c2ccccc2)nc2ccccc2c1=O | broth dilution |  | 24 h |  | 83.7 µM
CCN(CC)CCNC(=O)c1c(C)[nH]c(/C=C2\C(=O)Nc3ccc(F)cc32)c1C |  | NCTC8325 |  |  | > 30 µM
C/C=C(\C)c1cc(OC(=O)c2c(O)c(C)c(O)c(Cl)c2/C(C)=C/C)c(C)c(O)c1C(=O)O | broth dilution | MRSA |  |  | 64 µg/mL
COc1ncc(-c2ccc3nccc(-c4ccnnc4)c3c2)cc1NS(=O)(=O)c1ccc(F)cc1F |  | NCTC8325 |  |  | > 30 µM
C/C=C(\C)c1cc(O)c(C)c(OC(=O)c2c(C)cc(O)c(Cl)c2O)c1 | broth dilution | 16162 |  |  | 8 µg/mL
O=C(Cc1cc(O)c(O)c(O)c1)NCCCCCCCC[P+](c1ccccc1)(c1ccccc1)c1ccccc1.[Br-] | broth dilution | ATCC43300 MRSA | 18 h |  | > 32 µg/mL
O=C1NC(=S)S/C1=C\c1c2ccccc2c(-c2ccc(N(c3ccccc3)c3ccccc3)cc2)c2ccccc12 | broth dilution | ATCC6538 |  |  | > 1000 µg/mL
COc1c(C(=O)Nc2ccc(C(=O)O)cc2)ccc2nc(-c3cc(NC(=O)C(CC(N)=O)NC(=O)c4ccc(NC(=O)c5ccc(C#N)cc5)cc4)cn3C)[nH]c12 (centres unmarked) |  | ATCC29213 |  |  | > 64 µg/mL
Cc1ccc(C)n1-c1ccc(-c2nnc(-c3ccc(O)cc3)[nH]2)cc1 | broth dilution | ATCC11632 | 18 h |  | 8 µg/mL
c1ccc2[nH]c(-c3ccc4c(c3)OCO4)nc2c1 | broth dilution | ATCC29213 MSSA |  |  | 128 µg/mL
CC(C)Oc1c(NC(=O)c2ccc(NC(=O)[C@H](CC(N)=O)NC(=O)c3ccc(CNC(=O)c4ccc(C#N)cc4)cc3)cc2)ccc(C(=O)Nc2ccc(C(=O)O)cc2)c1O |  | ATCC29213 |  |  | > 64 µg/mL
COc1cccc(-c2nc3ccccc3n2Cc2ccccc2)c1 | broth dilution | ATCC29213 MSSA |  |  | 256 µg/mL

SMILES | method | strain | time | notes | MIC
CC(C)(O/N=C(\C(=O)N[C@@H]1C(=O)N2C(C(=O)[O-])=C(C[n+]3ccccc3)CS[C@H]12)c1csc(N)n1)C(=O)O | broth dilution | MRSA | 18 h | clinical isolate | 64 µg/mL
C[n+]1c(/C=C/c2ccc(O)cc2)cc(/C=C2\Sc3ccccc3N2CCCN2CCOCC2)c2ccccc21.[I-] | broth dilution | ATCCBAA44 |  |  | 8 µg/mL
C[C@@H](O)[C@H]1C(=O)N2C(C(=O)O)=C(S[C@@H]3CN[C@H](C(=O)N(C)C)C3)[C@H](C)[C@H]12 | broth dilution | ATCC29213 |  |  | 32 µg/mL
Cc1cc(C)cc(NC(=O)CN(C)S(=O)(=O)c2ccc3[nH]c4c(c3c2)CCCC4)c1 |  |  |  |  | > 128 µg/mL
C=CCn1c(-c2ccc(Cl)cc2)nc2ccc(C)cc21 | broth dilution | ATCC29213 MSSA |  |  | 32 µg/mL
Cc1cccc(NCc2ccc(Oc3ccccn3)cc2)c1 |  |  |  |  | > 6.2 µg/mL
CNC(=O)c1cc(Oc2ccc(NC(=O)Nc3c(C)cccc3Cl)cc2)ccn1 |  | NCTC8325 |  |  | > 100 µM
COc1ccc(C(=O)O)cc1NC(=O)/C=C/c1ccc(-c2ccccc2C)cc1 |  |  |  |  | 64 µg/mL
Cc1ccc2nc(-c3c4ccccc4cc4ccccc34)[nH]c2c1 | broth dilution | ATCC29213 MSSA |  |  | 64 µg/mL
O=C(Nc1ccc(OC(F)(F)F)cc1)c1sccc1NCc1ccnc2ccccc12 |  | NCTC8325 |  |  | > 30 µM
COc1c(C)c(OCc2ccccc2)c(C)c(O)c1C(=O)/C=C/c1ccccc1 | broth dilution | ATCC25923 |  |  | 5000 µg/mL
O=[N+]([O-])c1ccc(-c2nc3ccccc3[nH]2)cc1 | broth dilution | ATCC29213 MSSA |  |  | 128 µg/mL
C#CCCC1(CC(=O)NC(C)C)N=N1 |  | NCTC8325 |  |  | > 100 µM
FC(F)(F)c1cc(-c2nnc(Sc3cc(Cl)nc(Sc4ccccc4)n3)[nH]2)cc(C(F)(F)F)c1 |  | 83254 |  |  | 1.6 µM
O=C1NC(=S)N/C1=C\c1c2ccccc2c(-c2ccc(N(c3ccccc3)c3ccccc3)cc2)c2ccccc12 | broth dilution | ATCC43300 |  |  | > 1000 µg/mL
COc1cccc(OC)c1C(=O)N[C@@H]1C(=O)N2[C@@H]1SC(C)(C)[C@@H]2C(=O)O |  | 129 |  | clinical isolate | 37.5 µM
O=C(O)CN1C(=O)/C(=C/c2ccc(-c3ccc(N(c4ccccc4)c4ccccc4)cc3)cc2)NC1=S | broth dilution | ATCC25923 |  |  | 3.9 µg/mL
CCn1c(-c2nonc2N)nc2c(C#CC(C)(C)O)ncc(OC[C@H]3CCCNC3)c21 |  | NCTC8325 |  |  | > 30 µM
O=C(O)CN1C(=O)/C(=C/c2c3ccccc3c(-c3ccc(N(c4ccccc4)c4ccccc4)cc3)c3ccccc23)SC1=S | broth dilution | ATCC25923 |  |  | > 1000 µg/mL
O=C(Nc1ccc(Cl)c(C(F)(F)F)c1)Nc1cccc2c1OC(F)(F)O2 |  | NCTC8325 |  |  | 0.5 µM
